Test results taken from ChEMBL document CHEMBL1914356, “Maslinic acid derivatives induce significant apoptosis in b16f10 murine melanoma cells” (2011).

Each compound was assayed on B16-F10 (assay: Induction of apoptosis in mouse B16F10 cells assessed as necrotic cells at 30 uM after 24 hrs using annexin V-FITC/propidium iodide staining by flow cytometry).
Assay type: functional
Procedure, shortened: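 B16-F10 cells grown in DMEM with 4 mM L-glutamine, 1 mM pyruvate, 4.5 g/L glucose and 10% FBS. 300,000 cells/well were plated, then treated in DMSO after 24 h. Vehicle and medium-alone controls were included. Cells were detached with EDTA-trypsin, PBS-washed and set at 1 × 10^6 cells/mL in binding buffer. Annexin V-FITC/PI staining ran 15 min at room temperature in the dark, followed by flow cytometry within 1 h.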

| Compound | Activity [%] |
| --- | --- |
| CC1(C)CC[C@]2(CN=[N+]=[N-])CC[C@]3(C)C(=CC[C@@H]4[C@@]5(C)C[C@@H](O)[C@H](O)C(C)(C)[C@@H]5CC[C@]43C)[C@@H]2C1 | <10 |
| CC1(C)CC[C@]2(CO)CC[C@]3(C)C(=CC[C@@H]4[C@@]5(C)C[C@H](O)[C@H](O)C(C)(C)[C@@H]5CC[C@]43C)[C@@H]2C1 | <10 |
| CC(=O)O[C@@H]1C[C@]2(C)[C@H]3CC=C4[C@@H]5CC(C)(C)CC[C@]5(C(N)=O)CC[C@@]4(C)[C@]3(C)CC[C@H]2C(C)(C)[C@H]1OC(C)=O | <10 |
| COC(=O)[C@]12CCC(C)(C)C[C@H]1C1=CC[C@@H]3[C@@]4(C)C[C@@H](OC(C)=O)C(=O)C(C)(C)[C@@H]4CC[C@@]3(C)[C@]1(C)CC2 | <10 |
| CC1(C)CC[C@]2(C(=O)O)CC[C@]3(C)C(=CC[C@@H]4[C@@]5(C)C[C@@H](O)[C@H](O)C(C)(C)[C@@H]5CC[C@]43C)[C@@H]2C1 [MASLINIC ACID] | <10 |
| C=C1CC[C@H]2C(C)(C)[C@@H](OC(C)=O)CC[C@]2(C)/C1=C/CC1=C(C)CCC2(C(=O)OC)CCC(C)(C)C[C@@H]12 (single isomer, unassigned) | <10 |
| COC(=O)[C@]12CCC(C)(C)C[C@H]1[C@@](O)(/C=C\[C@@]13O[C@]1(C)CC[C@H]1C(C)(C)CCC[C@@]13C)[C@](C)(O)CC2 | <10 |
| CC1(C)CC[C@]2(C(=O)O)CC[C@]3(C)C(=CC[C@@H]4[C@@]5(C)C[C@H](O)[C@H](O)C(C)(C)[C@@H]5CC[C@]43C)[C@@H]2C1 [AUGUSTIC ACID] | <10 |
| C=C1C[C@]2(C)[C@H]3CC=C4[C@@H]5CC(C)(C)CC[C@]5(C(=O)OC)CC[C@@]4(C)[C@]3(C)CC[C@H]2C(C)(C)[C@H]1OC(C)=O | <10 |
| CC1(C)CC[C@]2(CO)CC[C@]3(C)[C@](O)([C@H](O)C=C4[C@@]5(C)CC[C@H](O)C(C)(C)[C@@H]5CC[C@]43C)[C@@H]2C1 | <10 |
| COC(=O)C12CCC(C)=C(/C=C\C3=C(C)CC[C@H]4C(C)(C)[C@@H](OC(C)=O)CC[C@]34C)[C@@H]1CC(C)(C)CC2 (single isomer, unassigned) | <10 |
| COC(=O)C12CCC(C)=C(/C=C\C3=C(C)CC[C@H]4C(C)(C)[C@@H](O)CC[C@]34C)[C@@H]1CC(C)(C)CC2 (single isomer, unassigned) | <10 |
| CC1(C)CC[C@]2(C(=O)O)CC[C@]3(C)C(=CC[C@@H]4[C@@]5(C)CC[C@H](O)C(C)(C)[C@@H]5CC[C@]43C)[C@@H]2C1 [OLEANOLIC_ACID] | <10 |
| CC1(C)CC[C@]2(CN)CC[C@]3(C)C(=CC[C@@H]4[C@@]5(C)C[C@@H](O)[C@H](O)C(C)(C)[C@@H]5CC[C@]43C)[C@@H]2C1 | <10 |
| COC(=O)[C@]12CCC(C)(C)C[C@H]1C1=CC[C@@H]3[C@@]4(C)C[C@H](OC(C)=O)[C@@H](O)C(C)(C)[C@@H]4CC[C@@]3(C)[C@]1(C)CC2 | <10 |
| CC(=O)O[C@H]1CC[C@]2(C)[C@H]3C=C[C@]45OC(=O)[C@@]6(CCC(C)(C)C[C@H]64)CC[C@@]5(C)[C@]3(C)CC[C@H]2C1(C)C | <10 |
| C=C1C2CC3[C@@]4(C)CC[C@H](OC(C)=O)C(C)(C)C4CC[C@@]3(C)C2=CC[C@@]2(C(=O)OC)CCC(C)(C)CC12 (stereo not given in full) | <10 |
| COC(=O)[C@]12CCC(C)(C)C[C@H]1C1=CC[C@@H]3[C@@]4(C)C[C@@H](C=O)C(C)(C)[C@@H]4CC[C@@]3(C)[C@]1(C)CC2 | <10 |
| CC(=O)O[C@H]1CC[C@]2(C)C3=CC(=O)[C@]45OC(=O)[C@@]6(CCC(C)(C)C[C@H]64)CC[C@@]5(C)[C@]3(C)CC[C@H]2C1(C)C | <10 |
| Cc1ccc(S(=O)(=O)OC[C@]23CCC(C)(C)C[C@H]2C2=CC[C@@H]4[C@@]5(C)C[C@H]6OC(C)(C)O[C@@H]6C(C)(C)[C@@H]5CC[C@@]4(C)[C@]2(C)CC3)cc1 | <10 |
